Data as given in article PMC7578760 (iScience, 2020).

Test system: CIC
Experiment: Nuclear/cytoplasmic distribution of CIC
Assay type: cell-based, human
Details: 293T and MCF7; FGF 10 ng/mL or EGF 75 ng/mL, time course
Method in brief: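 293T and MCF7 cells grown in high-glucose DMEM with 10% FBS and penicillin-streptomycin. Endogenous CIC: cells exposed to 10 ng/mL FGF or 75 ng/mL EGF for indicated times. Exogenous CIC: cells transfected with HA-CIC plasmid for 48 h, then FGF 10 ng/mL for 0, 1, 2 h. Cells separated into nuclear and cytoplasmic fractions; CIC in each fraction detected by western blot.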

B1: EGF: mitogen, 75 ng/mL (protein, UniProt P01133 23-1207, looked up)
Pro-epidermal growth factor: PQHWSCPEGTLAGNGNSTCVGPAPFLIFSHGNSIFRIDTEGTNYEQLVVDAGVSVIMDFHYNEKRIYWVDLERQLLQRVFLNGSRQERVCNIEKNVSGMAINWINEEVIWSNQQEGIITVTDMKGNNSHILLSALKYPANVAVDPVERFIFWSSEVAGSLYRADLDGVGVKALLETSEKITAVSLDVLDKRLFWIQYNREGSNSLICSCDYDGGSVHISKHPTQHNLFAMSLFGDRIFYSTWKMKTIWIANKHTGKDMVRINLHSSFVPLGELKVVHPLAQPKAEDDTWEPEQKLCKLRKGNCSSTVCGQDLQSHLCMCAEGYALSRDRKYCEDVNECAFWNHGCTLGCKNTPGSYYCTCPVGFVLLPDGKRCHQLVSCPRNVSECSHDCVLTSEGPLCFCPEGSVLERDGKTCSGCSSPDNGGCSQLCVPLSPVSWECDCFPGYDLQLDEKSCAASGPQPFLLFANSQDIRHMHFDGTDYGTLLSQQMGMVYALDHDPVENKIYFAHTALKWIERANMDGSQRERLIEEGVDVPEGLAVDWIGRRFYWTDRGKSLIGRSDLNGKRSKIITKENISQPRGIAVHPMAKRLFWTDTGINPRIESSSLQGLGRLVIASSDLIWPSGITIDFLTDKLYWCDAKQSVIEMANLDGSKRRRLTQNDVGHPFAVAVFEDYVWFSDWAMPSVMRVNKRTGKDRVRLQGSMLKPSSLVVVHPLAKPGADPCLYQNGGCEHICKKRLGTAWCSCREGFMKASDGKTCLALDGHQLLAGGEVDLKNQVTPLDILSKTRVSEDNITESQHMLVAEIMVSDQDDCAPVGCSMYARCISEGEDATCQCLKGFAGDGKLCSDIDECEMGVPVCPPASSKCINTEGGYVCRCSEGYQGDGIHCLDIDECQLGEHSCGENASCTNTEGGYTCMCAGRLSEPGLICPDSTPPPHLREDDHHYSVRNSDSECPLSHDGYCLHDGVCMYIEALDKYACNCVVGYIGERCQYRDLKWWELRHAGHGQQQKVIVVAVCVVVLVMLLLLSLWGAHYYRTQKLLSKNPKNPYEESSRDVRSRRPADTEDGMSSCPQPWFVVIKEHQDLKNGGQPVAGEDGQAADGSMQPTSWRQEPQLCGMGTEQGCWIPVSSDKGSCPQVMERSFHMPSYGTQTLEGGVEKPHSLLSANPLWQQRALDPPHQMELTQ
modifications: Pro-epidermal growth factor
With B1 the “cytosolic fraction of CIC” value was “time-dependent increase in the cytosolic fraction of CIC” and the “nuclear fraction of CIC” value was “concomitant drop of the nuclear fraction”.
